Reference: PubChem BioAssay AID602269 (Broad Institute, 2012)
Inconclusive results are not listed. Calls of active or inactive are those of the source.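 The calls were made as follows: active = active in every separate test run, each with half-maximal potency at or below twice its top valid dose; inconclusive = test runs disagree, or a flat partial drop, or poor fit; inactive = inactive in every test run, including signal rising instead.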

System: not listed separately
Test: decrease of heat-induced HSF-1 GFP reporter, dose response, NIH3T3 R4-3T3 cells, GFP/RFP, dry powder (AID 602269)
Conditions: R4-3T3 NIH3T3 HSF-1 GFP / Tet-On RFP fluorescence, 48 h; at 26 µM (top of the series)
How it was run: (§1)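 Reagent – doxycycline 2 µg/mL final for RFP induction, plus 42 °C heat shock · Assay system – engineered NIH3T3 cells, HSF-1 GFP plus doxycycline-inducible RFP · Schedule – 2 h 42 °C shock, then 48 h 37 °C · Measured by – bottom-read fluorescence, GFP ex 485/em 535 nm, RFP ex 550/em 595 nm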

SMILES | activity change, negative = inhibition
CCc1ccc(NC(=O)C2C3CCC(O3)C2C(=O)O)cc1 (stereo unspecified) | -14.3% (inactive)

System: R4-3T3 NIH3T3 HSF-1 GFP / Tet-On RFP fluorescence, 48 h
Test: as above
Conditions: not given
How it was run: as §1

SMILES | AC50 [nM]
CC1=NNC(=O)/C1=C\c1cn(-c2ccccc2)nc1-c1ccc(Cl)cc1 | 1270
O=C(CCl)N1CCCC1c1ccc2c(c1)OCCO2 (stereo unspecified) | 1180
O=C1C=C(NCCN2CCOCC2)C(=O)c2cnccc21 | 2280
CC(C)(C)C(=O)NC(=S)NNC(=O)c1sc2ccccc2c1Cl | 4550
Oc1ccc(Br)cc1/C=N/Nc1ccccn1 | 994
